According to ChEMBL document CHEMBL1145203, “Synthesis of new benzoxazinone derivatives as neuropeptide Y5 antagonists for the treatment of obesity” (J Med Chem, 2005):

Tests used:
[1] = molecular target: T1, Neuropeptide Y receptor type 5 (Rattus norvegicus, UniProt Q63634); assay: Inhibition of [125I]PYY binding to the rat NPY Y5 receptor in C6 cells; type: cell-based
T1 sequence (Q63634 whole entry): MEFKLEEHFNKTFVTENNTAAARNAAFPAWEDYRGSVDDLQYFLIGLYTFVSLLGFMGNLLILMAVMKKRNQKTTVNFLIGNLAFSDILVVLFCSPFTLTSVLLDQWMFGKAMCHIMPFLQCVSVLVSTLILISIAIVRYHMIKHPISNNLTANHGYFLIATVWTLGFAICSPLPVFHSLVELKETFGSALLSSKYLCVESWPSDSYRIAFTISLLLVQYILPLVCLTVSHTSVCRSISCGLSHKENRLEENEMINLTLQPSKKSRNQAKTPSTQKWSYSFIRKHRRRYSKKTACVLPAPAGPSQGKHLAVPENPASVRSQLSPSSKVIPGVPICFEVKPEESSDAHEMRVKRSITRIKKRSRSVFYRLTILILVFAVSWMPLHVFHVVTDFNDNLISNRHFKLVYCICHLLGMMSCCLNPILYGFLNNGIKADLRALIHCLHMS
Summary of the method: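 Radioligand [125I]-PYY 100 pM, incubated 2 h at 25 °C. Stopped with ice-cold buffer, filtered and washed, bound radioactivity counted. Nonspecific binding defined with 1 µM pNPY; triplicate.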

[2] = molecular target: T2, Neuropeptide Y receptor type 5 (Rattus norvegicus) (UniProt Q63634); assay: Inhibition of PYY effect on forskolin-stimulated cyclic AMP formation in C6 cells expressing rat NPY Y5 receptor; type: functional, cell-based; design: concentration or dose not given beside the values; conditions: concentration not given here
T2 sequence (whole entry): T1 sequence (Q63634 whole entry)
Summary of the method: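 C6 cells stably expressing rat NPY Y5, grown to 80% confluency in serum-free DMEM with L-glutamine, penicillin and streptomycin. Cells trypsinised 2 h before assay, about 50 000 cells/well. Compounds added with or without PYY; forskolin-stimulated cAMP measured after 30 min by FlashPlate with [125I]succinyl cAMP tracer. Expressed as % cAMP formation versus forskolin controls without PYY; three experiments in duplicate.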

**Q.** For `COC(=O)c1ccccc1NC(=O)CN1CCC(N2C(=O)OCc3cccc(C)c32)CC1`, which IC50 [1] is on record?
**A.** Its IC50 is > 1000 nM.

**Q.** `O=C(CN1CCC(N2C(=O)OCc3cc(Cl)ccc32)CC1)Nc1ccccc1C(=O)c1ccccc1` was tested. Which IC50 [1] did it give?
**A.** The IC50 was > 1000 nM.

**Q.** With `Cn1c2ccccc2c2cc(NC(=O)CN3CCC(N4C(=O)OCc5ccccc54)CC3)ccc21` as the compound, how does the IC50 [1] read?
**A.** The IC50 was 9.6 nM.

**Q.** What about the inhibition [2] of the same compound?
**A.** Its inhibition is 88.7%.

**Q.** With `O=C(CN1CCC(N2C(=O)OCc3cc(F)ccc32)CC1)Nc1ccc2ncccc2c1` as the compound, how does the inhibition [2] read?
**A.** Its inhibition is 93.3%.

**Q.** With `Cc1ccc2c(c1)COC(=O)N2C1CCN(CC(=O)Nc2ccc3c(c2)C(=O)c2ccccc2-3)CC1` as the compound, how does the IC50 [1] read?
**A.** Its IC50 is 86.7 nM.

**Q.** And the inhibition [2]?
**A.** Its inhibition is 93.9%.

**Q.** How did the IC50 [1] turn out when `COC(=O)c1ccccc1NC(=O)CN1CCC(N2C(=O)OCc3cc(C)ccc32)CC1` was run?
**A.** The IC50 was > 1000 nM.

**Q.** For `O=C(CN1CCC(N2C(=O)OCc3ccccc32)CC1)Nc1ccccc1C(=O)c1ccccc1`, which IC50 [1] is on record?
**A.** Its IC50 is > 1000 nM.

**Q.** For `O=C(CN1CCC(N2C(=O)OCc3cc(Cl)ccc32)CC1)Nc1ccc(Oc2ccccc2)cc1`, which IC50 [1] is on record?
**A.** Its IC50 is 60.7 nM.

**Q.** And the inhibition [2]?
**A.** Its inhibition is 99.2%.

**Q.** What does the source list for `O=C(CN1CCC(N2C(=O)OCc3cc(Cl)ccc32)CC1)Nc1ccc(C(=O)c2ccccc2)cc1`?
**A.** IC50 [1]: 11.2 nM; inhibition [2]: 97.4%

**Q.** Which IC50 [1] does the source give for `COC(=O)c1ccccc1NC(=O)CN1CCC(N2C(=O)OCc3cc(Cl)ccc32)CC1` here?
**A.** Its IC50 is > 1000 nM.

**Q.** For `Cc1cccc2c1N(C1CCN(CC(=O)Nc3ccc(Cl)cc3)CC1)C(=O)OC2`, which IC50 [1] is on record?
**A.** The IC50 was > 1000 nM.

**Q.** For `O=C(CN1CCC(N2C(=O)OCc3ccccc32)CC1)Nc1ccc(Cl)cc1`, which IC50 [1] is on record?
**A.** The IC50 was 300 nM.

**Q.** What does the source list for `CC(=O)c1ccc(NC(=O)CN2CCC(N3C(=O)OCc4cc(C)ccc43)CC2)cc1`?
**A.** IC50 [1]: 26 nM; inhibition [2]: 89.4%

**Q.** For `Cc1cccc2c1N(C1CCN(CC(=O)Nc3ccccc3)CC1)C(=O)OC2`, which IC50 [1] is on record?
**A.** The IC50 was > 1000 nM.

**Q.** `COC(=O)c1ccccc1NC(=O)CN1CCC(N2C(=O)OCc3ccccc32)CC1` was tested. Which IC50 [1] did it give?
**A.** The IC50 was > 1000 nM.

**Q.** With `CC(=O)c1ccc(NC(=O)CN2CCC(N3C(=O)OCc4cc(Cl)ccc43)CC2)cc1` as the compound, how does the IC50 [1] read?
**A.** Its IC50 is 21 nM.

**Q.** And the inhibition [2]?
**A.** Its inhibition is 99.9%.

**Q.** `O=C(CN1CCC(N2C(=O)OCc3ccccc32)CC1)Nc1ccc2c(c1)-c1ccccc1C2O` (stereo not given) was tested. Which IC50 [1] did it give?
**A.** Its IC50 is 8.7 nM.

**Q.** And the inhibition [2]?
**A.** The inhibition was 96.1%.

**Q.** Which IC50 [1] does the source give for `Cc1cccc2c1N(C1CCN(CC(=O)Nc3ccc4c(c3)-c3ccccc3C4O)CC1)C(=O)OC2` (stereo not given) here?
**A.** The IC50 was 30 nM.

**Q.** And the inhibition [2]?
**A.** Its inhibition is 100%.

**Q.** With `Cc1cccc2c1N(C1CCN(CC(=O)Nc3ccc(C(=O)c4ccccc4)cc3)CC1)C(=O)OC2` as the compound, how does the IC50 [1] read?
**A.** The IC50 was 39.6 nM.

**Q.** What about the inhibition [2] of the same compound?
**A.** The inhibition was 100%.

**Q.** Which results are given for `O=C(CN1CCC(N2C(=O)OCc3cc(Cl)ccc32)CC1)Nc1ccc2c(c1)-c1ccccc1C2=O`?
**A.** IC50 [1]: 25 nM; inhibition [2]: 100%

**Q.** How did the IC50 [1] turn out when `CC(=O)c1ccc(NC(=O)CN2CCC(N3C(=O)OCc4ccccc43)CC2)cc1` was run?
**A.** Its IC50 is 17.3 nM.

**Q.** And the inhibition [2]?
**A.** The inhibition was 95.4%.

**Q.** For `O=C(CN1CCC(N2C(=O)OCc3cc(Cl)ccc32)CC1)Nc1ccc2c(c1)C(=O)c1ccccc1-2`, which IC50 [1] is on record?
**A.** Its IC50 is 69 nM.

**Q.** And the inhibition [2]?
**A.** Its inhibition is 94%.

**Q.** How did the inhibition [2] turn out when `CCn1c2ccccc2c2cc(NC(=O)CN3CCC(N4C(=O)OCc5c(Cl)cccc54)CC3)ccc21` was run?
**A.** Its inhibition is 83.4%.

**Q.** `O=C(CN1CCC(N2C(=O)OCc3cc(Cl)ccc32)CC1)Nc1ccc2c(c1)-c1ccccc1C2O` (stereo not given) was tested. Which IC50 [1] did it give?
**A.** The IC50 was 8 nM.

**Q.** And the inhibition [2]?
**A.** The inhibition was 100%.

**Q.** With `CCn1c2ccccc2c2cc(NC(=O)CN3CCC(N4C(=O)OCc5cccc(C)c54)CC3)ccc21` as the compound, how does the IC50 [1] read?
**A.** Its IC50 is 50 nM.

**Q.** What about the inhibition [2] of the same compound?
**A.** Its inhibition is 96.9%.

**Q.** For `O=C(CN1CCC(N2C(=O)OCc3ccccc32)CC1)Nc1cccc2c1-c1ccccc1C2=O`, which IC50 [1] is on record?
**A.** Its IC50 is 138 nM.

**Q.** `N#Cc1ccc(NC(=O)CN2CCC(N3C(=O)OCc4cc(Cl)ccc43)CC2)cc1` was tested. Which IC50 [1] did it give?
**A.** The IC50 was 199 nM.

**Q.** What about the inhibition [2] of the same compound?
**A.** Its inhibition is 91.5%.

**Q.** Which results are given for `O=C(CN1CCC(N2C(=O)OCc3ccccc32)CC1)Nc1ccc(Oc2ccccc2)cc1`?
**A.** IC50 [1]: 20 nM; inhibition [2]: 100%

**Q.** How did the IC50 [1] turn out when `O=C(CN1CCC(N2C(=O)OCc3cc(Cl)ccc32)CC1)Nc1ccc(C2CCCCC2)cc1` was run?
**A.** Its IC50 is 112 nM.

**Q.** What about the inhibition [2] of the same compound?
**A.** Its inhibition is 98.4%.

**Q.** What does the source list for `O=C(CN1CCC(N2C(=O)OCc3cc(Cl)ccc32)CC1)Nc1ccc2ncccc2c1`?
**A.** IC50 [1]: 148 nM; inhibition [2]: 71.9%

**Q.** What does the source list for `N#Cc1ccc(NC(=O)CN2CCC(N3C(=O)OCc4ccccc43)CC2)cc1`?
**A.** IC50 [1]: 132 nM; inhibition [2]: 88.7%

**Q.** With `O=C(CN1CCC(N2C(=O)OCc3ccccc32)CC1)Nc1ccc2c(c1)C(=O)c1ccccc1-2` as the compound, how does the IC50 [1] read?
**A.** The IC50 was > 1000 nM.

**Q.** What does the source list for `CCn1c2ccccc2c2cc(NC(=O)CN3CCC(N4C(=O)OCc5cccc(OC)c54)CC3)ccc21`?
**A.** IC50 [1]: 765 nM; inhibition [2]: 19.2%

**Q.** How did the IC50 [1] turn out when `Cc1ccc2c(c1)COC(=O)N2C1CCN(CC(=O)Nc2ccc(Oc3ccccc3)cc2)CC1` was run?
**A.** Its IC50 is 104 nM.

**Q.** And the inhibition [2]?
**A.** The inhibition was 94.5%.

**Q.** With `O=C(CN1CCC(N2C(=O)OCc3ccccc32)CC1)Nc1ccc2c(c1)-c1ccccc1C2=O` as the compound, how does the IC50 [1] read?
**A.** Its IC50 is 23.3 nM.

**Q.** And the inhibition [2]?
**A.** The inhibition was 100%.

**Q.** `Cc1cccc2c1N(C1CCN(CC(=O)Nc3ccccc3C(=O)c3ccccc3)CC1)C(=O)OC2` was tested. Which IC50 [1] did it give?
**A.** Its IC50 is > 1000 nM.

**Q.** With `O=C(CN1CCC(N2C(=O)OCc3ccccc32)CC1)Nc1ccccc1` as the compound, how does the IC50 [1] read?
**A.** Its IC50 is > 1000 nM.

**Q.** Which results are given for `Cc1cccc2c1N(C1CCN(CC(=O)Nc3ccc4c(c3)-c3ccccc3C4=O)CC1)C(=O)OC2`?
**A.** IC50 [1]: 50 nM; inhibition [2]: 93.8%

**Q.** Which results are given for `CCn1c2ccccc2c2cc(NC(=O)CN3CCC(N4C(=O)OCc5cc(Cl)ccc54)CC3)ccc21`?
**A.** IC50 [1]: 100 nM; inhibition [2]: 99.3%

**Q.** What does the source list for `COc1cccc2c1N(C1CCN(CC(=O)Nc3ccc4oc5ccccc5c4c3)CC1)C(=O)OC2`?
**A.** IC50 [1]: 55.7 nM; inhibition [2]: 23.6%
